Converted amounts (≈) assume the structure as drawn.
Key:
[1] = tested on: Escherichia coli; assay: Minimum inhibitory concentration against Escherichia coli strain tolC; format: functional
[2] = tested on: Escherichia coli; assay: Minimum inhibitory concentration against Escherichia coli strain SM101; format: functional
[3] = target: T1, Aspartyl/glutamyl-tRNA(Asn/Gln) amidotransferase subunit A (Streptococcus pyogenes serotype M1, UniProt Q99YC0); assay: In vitro inhibitory concentration against Glutaminase activity of bacterial Glu-tRNA-Gln […] (Glu-AdT)
Outline: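 S. pyogenes Glu-AdT, glutaminase-only reaction with no ATP or tRNA. Gln at 2×Km. Inhibitor titrated over […]. Enzyme pre-incubated 15 min with inhibitor, then started with Gln. Reaction buffer was 50 mM HEPES, 25 mM MgCl₂, 15 mM KCl, 1% DMSO, pH 7. IC50 determined in duplicate.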

[4] = Tested for mammalian cellular toxicity expressed as IC50; format: functional
[5] = tested on: Streptococcus pyogenes; assay: Tested for minimal growth inhibitory concentration against Streptococcus pyogenes ATCC 13709; format: functional
[6] = tested on: Helicobacter pylori; assay: Tested for minimal growth inhibitory concentration against Helicobacter pylori ATCC 43629; format: functional
Outline: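 Broth dilution in Brain–Heart Infusion broth with 0.25% yeast extract and 10% horse serum. Inoculum was 6×10⁵ CFU per well, incubated 72 h at 37 °C under 10% CO₂. Highest concentration tested was 64. NCCLS-recommended control antibiotics tracked strain performance.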

[7] = target: T1, Aspartyl/glutamyl-tRNA(Asn/Gln) amidotransferase subunit A; assay: In vitro inhibitory concentration against transferase activity of bacterial Glu-tRNA-Gln […] (Glu-AdT)
Outline: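 S. pyogenes Glu-AdT, Gln-dependent transferase reaction. Substrates were Glu-tRNAGln at >10×Km, ATP at 2×Km and Gln at 0.5×Km. Inhibitor titrated over […]. Enzyme pre-incubated 15 min with inhibitor, Glu-tRNAGln and ATP, then started with Gln. Buffer was 50 mM HEPES, 25 mM MgCl₂, 15 mM KCl, 1% DMSO, pH 7. IC50 determined in duplicate.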

[8] = tested on: Enterococcus faecalis; assay: Tested for minimal growth inhibitory concentration against […] ATCC 29212; format: functional
[9] = tested on: Staphylococcus aureus; assay: Tested for minimal growth inhibitory concentration against Staphylococcus aureus ATCC 29213; format: functional
[10] = tested on: Streptococcus pneumoniae; assay: Tested for minimal growth inhibitory concentration against Streptococcus pneumoniae ATCC 49619; format: functional
[11] = tested on: Staphylococcus carnosus; assay: Tested for minimal growth inhibitory concentration against Staphylococcus carnosus ATCC 51365; format: functional
[12] = tested on: Staphylococcus epidermidis; assay: Tested for minimal growth inhibitory concentration against Staphylococcus epidermidis ATCC 51625; format: functional
[13] = tested on: Staphylococcus aureus; assay: Tested for minimal growth inhibitory concentration against Staphylococcus aureus ATCC 25923; format: functional
[14] = tested on: Staphylococcus epidermidis; assay: Tested for minimal growth inhibitory concentration against Staphylococcus epidermidis ATCC 12228; format: functional
[15] = tested on: Staphylococcus aureus; assay: Tested for minimal growth inhibitory concentration against Staphylococcus aureus ATCC 4330; format: functional

T1 sequence (Q99YC0 whole entry, looked up): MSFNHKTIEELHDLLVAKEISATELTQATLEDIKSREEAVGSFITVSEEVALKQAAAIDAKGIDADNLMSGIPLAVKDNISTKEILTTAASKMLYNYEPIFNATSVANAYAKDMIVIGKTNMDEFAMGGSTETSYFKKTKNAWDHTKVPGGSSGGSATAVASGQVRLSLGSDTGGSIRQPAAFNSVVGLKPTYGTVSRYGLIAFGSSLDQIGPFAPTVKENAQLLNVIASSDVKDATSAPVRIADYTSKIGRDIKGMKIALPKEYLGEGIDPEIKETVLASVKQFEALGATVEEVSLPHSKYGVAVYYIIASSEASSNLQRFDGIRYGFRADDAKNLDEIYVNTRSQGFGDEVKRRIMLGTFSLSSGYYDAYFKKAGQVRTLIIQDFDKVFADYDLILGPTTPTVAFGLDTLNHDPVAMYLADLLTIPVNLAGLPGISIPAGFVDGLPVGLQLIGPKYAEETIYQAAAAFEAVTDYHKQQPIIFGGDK

SMILES	MIC [1]	MIC [2]	IC50 [3]	IC50 [4]	MIC [5]	MIC [6]	IC50 [7]	MIC [8]	MIC [9]	MIC [10]	MIC [11]	MIC [12]	MIC [13]	MIC [14]	MIC [15]
COC(=O)[C@H](CCB1O[C@@]2(C)CCC3C[C@@]2(O1)C3(C)C)NC(=O)OCc1ccccc1	> 64 µg/mL	> 64 µg/mL	> 80 µM	> 100 µM	64 µg/mL (≈ 149 µM)	32 µg/mL (≈ 74.5 µM)	> 20 µM	> 64 µg/mL	> 64 µg/mL	–	–	–	–	–	–
CC1(C)C2CC[C@]3(C)OB(CCC[C@H](NC(=O)OCc4ccccc4)C(=O)O)O[C@]13C2	–	–	> 80 µM	–	–	–	> 20 µM	–	–	–	–	–	–	–	–
CC1(C)C2CC[C@]3(C)OB(CCC[C@H](N)C(=O)O)O[C@]13C2	–	–	> 80 µM	–	–	–	> 20 µM	–	–	–	–	–	–	–	–
COC(=O)[C@H](CCCB1O[C@@]2(C)CCC3C[C@@]2(O1)C3(C)C)NC(=O)OCc1ccccc1	–	–	> 80 µM	–	–	–	> 20 µM	–	–	–	–	–	–	–	–
CC1(C)C2CC[C@]3(C)OB(CC[C@H](NC(=O)OCc4ccccc4)C(=O)O)O[C@]13C2	> 64 µg/mL	> 64 µg/mL	> 80 µM	> 100 µM	> 64 µg/mL	> 64 µg/mL	–	> 64 µg/mL	> 64 µg/mL	–	–	–	–	–	–
CC1(C)C2CC[C@]3(C)OB(CC[C@H](NC(=O)CN)C(=O)O)O[C@]13C2	> 64 µg/mL	> 64 µg/mL	> 80 µM	–	> 64 µg/mL	–	> 20 µM	8 µg/mL (≈ 23.7 µM)	> 64 µg/mL	> 64 µg/mL	–	–	–	–	–
CC(C)(C)OC(=O)NCCCB1O[C@@]2(C)CCC3C[C@@]2(O1)C3(C)C	8 µg/mL (≈ 23.7 µM)	8 µg/mL (≈ 23.7 µM)	> 80 µM	–	> 64 µg/mL	> 64 µg/mL	> 20 µM	> 64 µg/mL	> 64 µg/mL	–	–	–	–	–	–
CC(C)(C)OC(=O)[C@@H](N)CCB1O[C@@]2(C)CCC3C[C@@]2(O1)C3(C)C	8 µg/mL (≈ 23.7 µM)	8 µg/mL (≈ 23.7 µM)	> 80 µM	> 100 µM	> 64 µg/mL	> 64 µg/mL	–	> 64 µg/mL	> 64 µg/mL	–	–	–	–	–	–
CNC(=O)CNC(=O)[C@@H](N)CCB1O[C@@]2(C)CCC3C[C@@]2(O1)C3(C)C	–	–	40 µM	–	8 µg/mL (≈ 22.8 µM)	16 µg/mL (≈ 45.6 µM)	20 µM	16 µg/mL (≈ 45.6 µM)	> 64 µg/mL	16 µg/mL (≈ 45.6 µM)	> 64 µg/mL	> 64 µg/mL	> 64 µg/mL	> 64 µg/mL	> 64 µg/mL
CC1(C)C2CC[C@]3(C)OB(CCCN)O[C@]13C2	> 64 µg/mL	> 64 µg/mL	> 80 µM	> 100 µM	–	> 64 µg/mL	> 20 µM	> 64 µg/mL	> 64 µg/mL	–	–	–	–	–	–
CC1(C)C2CC[C@]3(C)OB(CC[C@H](N)C(=O)NS(=O)(=O)C(F)(F)F)O[C@]13C2	–	–	55 µM	–	–	–	4.7 µM	–	–	–	–	–	–	–	–
CN[C@@H](CCB1O[C@@]2(C)CCC3C[C@@]2(O1)C3(C)C)C(=O)O	–	–	–	–	–	–	1.1 µM	–	–	–	–	–	–	–	–
COC(=O)[C@@H](N)CCB1O[C@@]2(C)CCC3C[C@@]2(O1)C3(C)C	> 64 µg/mL	> 64 µg/mL	1.5 µM	> 100 µM	8 µg/mL (≈ 27.1 µM)	64 µg/mL (≈ 217 µM)	0.07 µM	4 µg/mL (≈ 13.6 µM)	> 64 µg/mL	2 µg/mL (≈ 6.78 µM)	> 64 µg/mL	> 64 µg/mL	> 64 µg/mL	> 64 µg/mL	> 64 µg/mL
CC1(C)C2CC[C@]3(C)OB(CC[C@H](N)C(=O)NS(=O)(=O)c4ccc(N)cc4)O[C@]13C2	–	–	> 80 µM	–	–	–	10 µM	–	–	–	–	–	–	–	–
CNC(=O)[C@@H](N)CCB1O[C@@]2(C)CCC3C[C@@]2(O1)C3(C)C	64 µg/mL (≈ 218 µM)	64 µg/mL (≈ 218 µM)	> 80 µM	> 100 µM	32 µg/mL (≈ 109 µM)	> 64 µg/mL	35 µM	> 64 µg/mL	> 64 µg/mL	32 µg/mL (≈ 109 µM)	–	–	–	–	–
COC(=O)[C@@H](N)CCCB1O[C@@]2(C)CCC3C[C@@]2(O1)C3(C)C	–	–	> 80 µM	–	–	–	> 20 µM	–	–	–	–	–	–	–	–
COC(=O)[C@@H](N)CCB(O)O	> 64 µg/mL	> 64 µg/mL	1.3 µM	> 100 µM	6 µg/mL (≈ 37.3 µM)	32 µg/mL (≈ 199 µM)	0.05 µM	3 µg/mL (≈ 18.6 µM)	> 64 µg/mL	2 µg/mL (≈ 12.4 µM)	> 64 µg/mL	> 64 µg/mL	> 64 µg/mL	> 64 µg/mL	> 64 µg/mL
CC(=O)N[C@@H](CCB1O[C@@]2(C)CCC3C[C@@]2(O1)C3(C)C)C(=O)O	–	–	> 80 µM	–	–	–	> 20 µM	–	–	–	–	–	–	–	–
CC1(C)C2CC[C@]3(C)OB(CCC(N)CC(=O)O)O[C@]13C2 (some centres undefined)	–	–	–	–	–	–	6.5 µM	–	–	–	–	–	–	–	–
CC1(C)C2CC[C@]3(C)OB(CC[C@H](N)C(=O)NS(=O)(=O)c4ccccc4)O[C@]13C2	–	–	40 µM	–	–	–	20 µM	–	–	–	–	–	–	–	–
N[C@@H](CCB(O)O)C(=O)O	> 64 µg/mL	> 64 µg/mL	1.6 µM	> 100 µM	8 µg/mL (≈ 54.4 µM)	32 µg/mL (≈ 218 µM)	0.1 µM	8 µg/mL (≈ 54.4 µM)	> 64 µg/mL	3 µg/mL (≈ 20.4 µM)	> 64 µg/mL	> 64 µg/mL	> 64 µg/mL	> 64 µg/mL	> 64 µg/mL

— ChEMBL document CHEMBL1133968, “Glutamyl-gamma-boronate inhibitors of bacterial Glu-tRNA(Gln) amidotransferase” (Bioorg Med Chem Lett, 2001)
